In ChEMBL document CHEMBL1667823, “Design and synthesis of 4-arylpiperidinyl amide and N-arylpiperdin-3-yl-cyclopropane carboxamide derivatives as novel melatonin receptor ligands” (Bioorg Med Chem Lett, 2011):

test system: Liver microsomes; assay: Intrinsic clearance in rat liver microsome at 1 uM by LC/MS analysis; assay type: ADME; conditions: not given
Summary of the method: (§1)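 Compound at 1 µM incubated with liver microsomes (0.5 mg/mL protein) and an NADPH-regenerating system, sampled at 0, 5, 15, 30 and 60 min. Quenched, centrifuged supernatants analysed by LC/MS for remaining parent to estimate T1/2.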

Row | clearance [µL/min/mg] | SMILES
1 | 616 | COc1cccc(N2CCC[C@H](NC(=O)C3CC3)C2)c1
2 | 144 | COc1ccc2cccc(CCNC(C)=O)c2c1 [AGOMELATINE]

The next lines start with the compound.

Row | SMILES | clearance [µL/min/mg]
3 | COc1cccc(C2CCN(C(=O)C3CC3)CC2)c1 | 91
4 | CCC(=O)NCC[C@@H]1CCc2ccc3c(c21)CCO3 [RAMELTEON] | 60
5 | O=C(N[C@H]1CCCN(c2cccc(OC(F)F)c2)C1)C1CC1 | 485
6 | COc1cc(N2CCC[C@H](NC(=O)C3CC3)C2)ccc1Cl | 199

test system: CHO-Galpha16; assay: Intrinsic activity at rat MT1 receptor expressed in CHO-Galpha16 cells assessed as Ca2+ mobilization after 20 mins by FLIPR assay relative to ramelteon; assay type: cell-based; conditions: not given
Summary of the method: (§2)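 CHO-Galpha16 cells expressing rat MT1 or MT2, plated 24 h ahead, loaded with Fluo4-AM (1.5 final) plus pluronic acid in HBSS/20 mM HEPES/0.1% BSA pH 7.4 with 2.5 mM probenecid, 1 h at 37 °C, then washed. Ca2+ read by FLIPR. Agonist mode: 15 s baseline, compound added, 3 min read. Antagonist mode: compound preincubated 20 min at room temperature, then melatonin at EC80, 3 min read.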

Row | SMILES | Intrinsic activity [%]
7 | COc1cccc(N2CCCC2CNC(=O)C2CC2)c1 (racemic) | 89
8 | O=C(C1CC1)N1CCC(c2cccc(O)c2)CC1 | 96
9 | COc1cccc(N2CCC[C@H](NC(=O)C3CC3)C2)c1 | 77
10 | COc1cccc(C2CCN(C(=O)C3CC3)CC2)c1 | 41
11 | CCC(=O)NCC[C@@H]1CCc2ccc3c(c21)CCO3 [RAMELTEON] | 100
12 | O=C(N[C@H]1CCCN(c2cccc(OC(F)F)c2)C1)C1CC1 | 21
13 | COc1ccc2cccc(CCNC(C)=O)c2c1 [AGOMELATINE] | 94
14 | COc1cc(N2CCC[C@H](NC(=O)C3CC3)C2)ccc1Cl | 73

test system: Liver microsomes; assay: Intrinsic clearance in human liver microsome at 1 uM by LC/MS analysis; assay type: ADME; conditions: not given; summary of the method: as §1

Row | clearance [µL/min/mg] | SMILES
15 | 28 | COc1cccc(N2CCC[C@H](NC(=O)C3CC3)C2)c1
16 | 361 | COc1ccc2cccc(CCNC(C)=O)c2c1 [AGOMELATINE]

Further lines, the compound ahead of its results:

Row | SMILES | clearance [µL/min/mg]
17 | COc1cccc(C2CCN(C(=O)C3CC3)CC2)c1 | 29
18 | CCC(=O)NCC[C@@H]1CCc2ccc3c(c21)CCO3 [RAMELTEON] | 47
19 | O=C(N[C@H]1CCCN(c2cccc(OC(F)F)c2)C1)C1CC1 | 48
20 | COc1cc(N2CCC[C@H](NC(=O)C3CC3)C2)ccc1Cl | 45

test system: not listed separately; assay: Binding affinity to rat MT1 receptor expressed in CHO-Galpha16 cells assessed as Ca2+ mobilization after 20 mins by FLIPR assay; assay type: cell-based; conditions: not given; summary of the method: as §2

Row | EC50 [nM] | SMILES
21 | 18 | COc1cccc(N2CCCC2CNC(=O)C2CC2)c1 (racemic)
22 | 3.9 | COc1cccc(N2CCC[C@H](NC(=O)C3CC3)C2)c1
23 | 2.1 | COc1ccc2cccc(CCNC(C)=O)c2c1 [AGOMELATINE]

Continued, compound first:

Row | SMILES | EC50 [nM]
24 | O=C(C1CC1)N1CCC(c2cccc(O)c2)CC1 | > 10000
25 | COc1cccc(C2CCN(C(=O)C3CC3)CC2)c1 | 65
26 | CCC(=O)NCC[C@@H]1CCc2ccc3c(c21)CCO3 [RAMELTEON] | 3.1
27 | O=C(N[C@H]1CCCN(c2cccc(OC(F)F)c2)C1)C1CC1 | 390
28 | COc1cc(N2CCC[C@H](NC(=O)C3CC3)C2)ccc1Cl | 0.74

test system: not listed separately; assay: Drug level in rat plasma at 10 mg/kg, ip after 1 hr; assay type: ADME, organism-based; set-up: dose 10 mg/kg, route intraperitoneal; conditions: read-out: Drug uptake
Summary of the method: (§3)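 Rats dosed 10 mg/kg IP, with brain and plasma concentrations taken at 1 h. Vehicle varied: 20% HP-bCD, 15% Solutol, or 10% DMSO with 2.5% PEG400 in 15% Solutol. B/P is the brain-to-plasma concentration ratio.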

Row | concentration at 1 h [nM] | SMILES
29 | 730 | COc1cccc(N2CCC[C@H](NC(=O)C3CC3)C2)c1
30 | 700 | COc1ccc2cccc(CCNC(C)=O)c2c1 [AGOMELATINE]

Continued, compound first:

Row | SMILES | concentration at 1 h [nM]
31 | COc1cccc(C2CCN(C(=O)C3CC3)CC2)c1 | 390
32 | CCC(=O)NCC[C@@H]1CCc2ccc3c(c21)CCO3 [RAMELTEON] | 580

species: Rattus norvegicus; assay: Ratio of Ki for rat MT1 to Ki for rat MT2; conditions: not given
Summary of the method: (§4)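 Rat MT1 or MT2 membranes from CHO-Galpha16 cells incubated with [3H]-melatonin (0.5 nM final, 80 Ci/mmol) in 50 mM Tris/HCl pH 7.4, 5 mM MgCl2. Nonspecific binding defined with excess melatonin. Stopped by rapid GF/B filtration with five ice-cold washes. Ki from IC50 via Cheng–Prusoff.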

Row | Ratio Ki | SMILES
33 | 4 | COc1cccc(C2CCN(C(=O)C3CC3)CC2)c1

species: Rattus norvegicus; assay: Intrinsic activity at rat MT2 receptor expressed in CHO-Galpha16 cells assessed as Ca2+ mobilization after 20 mins by FLIPR assay relative to agomelatine; assay type: cell-based; conditions: not given; summary of the method: as §2

Row | SMILES | Intrinsic activity [%]
34 | COc1cccc(N2CCCC2CNC(=O)C2CC2)c1 (racemic) | 98
35 | O=C(C1CC1)N1CCC(c2cccc(O)c2)CC1 | 23
36 | COc1cccc(N2CCC[C@H](NC(=O)C3CC3)C2)c1 | 74
37 | COc1cccc(C2CCN(C(=O)C3CC3)CC2)c1 | 74
38 | CCC(=O)NCC[C@@H]1CCc2ccc3c(c21)CCO3 [RAMELTEON] | 95
39 | O=C(N[C@H]1CCCN(c2cccc(OC(F)F)c2)C1)C1CC1 | 57
40 | COc1ccc2cccc(CCNC(C)=O)c2c1 [AGOMELATINE] | 100
41 | COc1cc(N2CCC[C@H](NC(=O)C3CC3)C2)ccc1Cl | 65

test system: not listed separately; assay: Binding affinity to rat MT2 receptor expressed in CHO-Galpha16 cells assessed as Ca2+ mobilization after 20 mins by FLIPR assay; assay type: cell-based; conditions: not given; summary of the method: as §2

Row | EC50 [nM] | SMILES
42 | 2.5 | COc1cccc(N2CCCC2CNC(=O)C2CC2)c1 (racemic)
43 | 6.2 | COc1cccc(N2CCC[C@H](NC(=O)C3CC3)C2)c1
44 | 1.4 | COc1ccc2cccc(CCNC(C)=O)c2c1 [AGOMELATINE]

Second part, the compound before the results:

Row | SMILES | EC50 [nM]
45 | O=C(C1CC1)N1CCC(c2cccc(O)c2)CC1 | 3600
46 | COc1cccc(C2CCN(C(=O)C3CC3)CC2)c1 | 9.5
47 | CCC(=O)NCC[C@@H]1CCc2ccc3c(c21)CCO3 [RAMELTEON] | 0.89
48 | O=C(N[C@H]1CCCN(c2cccc(OC(F)F)c2)C1)C1CC1 | 4.2
49 | COc1cc(N2CCC[C@H](NC(=O)C3CC3)C2)ccc1Cl | 2.3

test system: not listed separately; assay: Displacement of [3H]melatonin from rat MT1 receptor expressed in CHO-Galpha16 cells; assay type: cell-based; conditions: not given; summary of the method: as §4

Row | IC50 [nM] | SMILES | Ki [nM]
50 | – | COc1cccc(N2CCCC2CNC(=O)C2CC2)c1 (racemic) | 21
51 | – | COc1cccc(N2CCC[C@H](NC(=O)C3CC3)C2)c1 | 9.9
52 | – | COc1cccc(C2CCN(C(=O)C3CC3)CC2)c1 | 40
53 | – | CCC(=O)NCC[C@@H]1CCc2ccc3c(c21)CCO3 [RAMELTEON] | 2
54 | 870 | O=C(N[C@H]1CCCN(c2cccc(OC(F)F)c2)C1)C1CC1 | 410
55 | – | COc1ccc2cccc(CCNC(C)=O)c2c1 [AGOMELATINE] | 1.2
56 | – | COc1cc(N2CCC[C@H](NC(=O)C3CC3)C2)ccc1Cl | 1.2

test system: not listed separately; assay: Drug level in rat brain at 10 mg/kg, ip after 1 hr; assay type: ADME, organism-based; set-up: dose 10 mg/kg, route intraperitoneal; conditions: read-out: Drug uptake; summary of the method: as §3

Row | concentration at 1 h [nM] | SMILES
57 | 180 | COc1cccc(N2CCC[C@H](NC(=O)C3CC3)C2)c1
58 | 1030 | COc1ccc2cccc(CCNC(C)=O)c2c1 [AGOMELATINE]

The remaining lines, values behind:

Row | SMILES | concentration at 1 h [nM]
59 | COc1cccc(C2CCN(C(=O)C3CC3)CC2)c1 | 540
60 | CCC(=O)NCC[C@@H]1CCc2ccc3c(c21)CCO3 [RAMELTEON] | 390

test system: CHO-Galpha16; assay: Inhibition of rat MT1 receptor expressed in CHO-Galpha16 cells relative to control; assay type: cell-based; set-up: concentration or dose not given beside the values; conditions: dose or concentration not given here; summary of the method: as §2

Row | SMILES | inhibition [%]
61 | O=C(N[C@H]1CCCN(c2cccc(OC(F)F)c2)C1)C1CC1 | 96

test system: not listed separately; assay: Displacement of [3H]melatonin from rat MT2 receptor expressed in CHO-Galpha16 cells; assay type: cell-based; conditions: not given; summary of the method: as §4

Row | SMILES | Ki [nM]
62 | COc1cccc(N2CCCC2CNC(=O)C2CC2)c1 (racemic) | 3.3
63 | COc1cccc(N2CCC[C@H](NC(=O)C3CC3)C2)c1 | 2.7
64 | COc1cccc(C2CCN(C(=O)C3CC3)CC2)c1 | 10
65 | CCC(=O)NCC[C@@H]1CCc2ccc3c(c21)CCO3 [RAMELTEON] | 0.03
66 | O=C(N[C@H]1CCCN(c2cccc(OC(F)F)c2)C1)C1CC1 | 44
67 | COc1ccc2cccc(CCNC(C)=O)c2c1 [AGOMELATINE] | 0.14
68 | COc1cc(N2CCC[C@H](NC(=O)C3CC3)C2)ccc1Cl | 2.1

test system: not listed separately; assay: Ratio of drug level in rat brain to plasma at 10 mg/kg, ip after 1 hr; assay type: ADME, organism-based; set-up: dose 10 mg/kg, route intraperitoneal; conditions: not given; summary of the method: as §3

Row | Kp at 1 h | SMILES
69 | 0.2 | COc1cccc(N2CCC[C@H](NC(=O)C3CC3)C2)c1
70 | 1.5 | COc1ccc2cccc(CCNC(C)=O)c2c1 [AGOMELATINE]

Continued, compound first:

Row | SMILES | Kp at 1 h
71 | COc1cccc(C2CCN(C(=O)C3CC3)CC2)c1 | 1.4
72 | CCC(=O)NCC[C@@H]1CCc2ccc3c(c21)CCO3 [RAMELTEON] | 0.7
